# Experiments:
# [1] = molecular target: wild-type EGFR (Homo sapiens, UniProt P00533); experiment: kinase inhibition, wild-type EGFR; assay type: biochemical; details: read-out: IC50 against wild-type EGFR; kinase level; unpublished data
# [2] = preclinical tolerability in animals; assay type: in vivo; details: preclinical studies; unpublished data
# [3] = phase I dose-escalation: plasma pharmacokinetics; assay type: in vivo, patients; details: for Cmax,ss / t1/2 / AUC0-24 h / Cmax: mean (%CV); for Tmax,ss / Tmax: median (range)
# Method in brief: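 Oral tablet, fasted, qd or b.i.d. (25–300 mg). Plasma sampled in cycle 0 after a single dose at pre-dose and 0.5–144 h. Under continuous dosing, sampled pre-dose on cycle 1 days 8 and 15, and on day 21 pre-dose to 24 h (b.i.d. to 12 h). Plasma stored at −80 °C. Noncompartmental analysis; arithmetic mean (%CV), Tmax median (range).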
# [4] = system: EGFR T790M-mutated NSCLC; experiment: phase I dose-escalation: efficacy; assay type: in vivo, patients; details: FAS
# Method in brief: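 Adults with T790M+ NSCLC (ARMS-confirmed) progressing on prior EGFR-TKIs; 3+3 escalation. Oral tablet, empty stomach: single dose day 1, then after 7 days continuous dosing in 21-day cycles (25–300 mg/day) until progression. CT/MRI brain, CT neck/chest/abdomen, bone scan every eight cycles; assessed at baseline, cycles 2, 4, 6, then every 2 cycles. RECIST v1.1 best overall response; disease control confirmed by imaging every 6 weeks.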
# [5] = multiple doses 21 days, 25 mg qd, n = 1
# [6] = multiple doses 21 days, 50 mg qd, n = 3
# [7] = multiple doses 21 days, 100 mg b.i.d., n = 3
# [8] = multiple doses 21 days, 100 mg qd, n = 3
# [9] = multiple doses 21 days, 200 mg qd, n = 3
# [10] = multiple doses 21 days, 300 mg qd, n = 1
# [11] = steady state after 21 days of multiple doses
# Chain of wild-type EGFR (P00533 25-1210): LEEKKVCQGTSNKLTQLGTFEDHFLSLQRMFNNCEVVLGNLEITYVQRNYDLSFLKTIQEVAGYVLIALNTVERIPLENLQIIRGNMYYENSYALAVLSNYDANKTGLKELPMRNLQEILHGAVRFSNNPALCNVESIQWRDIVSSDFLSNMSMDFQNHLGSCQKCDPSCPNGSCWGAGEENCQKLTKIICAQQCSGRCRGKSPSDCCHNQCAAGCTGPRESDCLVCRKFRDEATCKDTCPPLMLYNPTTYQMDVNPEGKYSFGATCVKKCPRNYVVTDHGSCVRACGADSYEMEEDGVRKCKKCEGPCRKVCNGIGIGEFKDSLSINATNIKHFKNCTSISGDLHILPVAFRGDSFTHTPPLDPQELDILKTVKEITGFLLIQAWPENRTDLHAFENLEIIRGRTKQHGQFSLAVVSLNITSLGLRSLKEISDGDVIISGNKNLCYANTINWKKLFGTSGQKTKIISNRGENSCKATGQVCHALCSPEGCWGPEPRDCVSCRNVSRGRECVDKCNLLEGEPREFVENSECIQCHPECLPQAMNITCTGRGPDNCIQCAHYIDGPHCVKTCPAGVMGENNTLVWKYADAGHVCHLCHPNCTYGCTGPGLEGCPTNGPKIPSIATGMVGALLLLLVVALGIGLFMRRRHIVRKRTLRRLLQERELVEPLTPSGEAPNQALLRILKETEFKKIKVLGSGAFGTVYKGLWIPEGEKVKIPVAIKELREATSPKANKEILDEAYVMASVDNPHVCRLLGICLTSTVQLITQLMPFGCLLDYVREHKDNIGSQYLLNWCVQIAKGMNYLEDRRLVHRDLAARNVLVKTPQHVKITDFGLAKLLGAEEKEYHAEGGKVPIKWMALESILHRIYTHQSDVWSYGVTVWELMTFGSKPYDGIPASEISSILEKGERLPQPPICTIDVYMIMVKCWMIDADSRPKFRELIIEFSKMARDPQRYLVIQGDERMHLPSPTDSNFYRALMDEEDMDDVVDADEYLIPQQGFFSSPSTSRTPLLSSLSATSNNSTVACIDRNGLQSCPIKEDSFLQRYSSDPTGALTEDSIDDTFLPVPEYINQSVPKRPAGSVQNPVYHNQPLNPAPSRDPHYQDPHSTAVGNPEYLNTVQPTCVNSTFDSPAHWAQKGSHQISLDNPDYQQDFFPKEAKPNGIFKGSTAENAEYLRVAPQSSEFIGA
compound,measurement,setting,value
C=CC(=O)Nc1cc(Nc2ncc(Cl)c(Nc3ccccc3C(=O)C(=O)N(C)C)n2)c(OC)cc1N1CCN(C)CC1 [BPI-15086],IC50,[1],503 nM
same,tolerability in animals,[2],well tolerated
same,dose dependence of Cmax and AUC0-t,"[3]; 25 to 300 mg, single dose and multiple doses",increased in a dose-dependent manner
same,"Cmax,ss",[3]; [5],24.6 (NA) ng/ml
same,"Tmax,ss",[3]; [5],2.88 (2.88-2.88) h
same,"Cmax,ss",[3]; [6],48.5 (64.3) ng/ml
same,"Tmax,ss",[3]; [6],2.08 (2.02-4.00) h
same,t1/2,"[3]; multiple doses 21 days, 50 mg qd",8.94 (NA) h
same,"Cmax,ss",[3]; [7],240 (37.9) ng/ml
same,"Tmax,ss",[3]; [7],2.98 (2.03-3.00) h
same,t1/2,"[3]; multiple doses 21 days, 100 mg b.i.d.",4.78 (NA) h
same,"Cmax,ss",[3]; [8],84.6 (65.6) ng/ml
same,"Tmax,ss",[3]; [8],3.00 (2.00-3.95) h
same,"Cmax,ss",[3]; [9],209 (71.1) ng/ml
same,"Tmax,ss",[3]; [9],2.02 (1.98-3.00) h
same,t1/2,"[3]; multiple doses 21 days, 200 mg qd",9.09 (1.51) h
same,"Cmax,ss",[3]; [10],924 (NA) ng/ml
same,"Tmax,ss",[3]; [10],2.02 (2.02-2.02) h
same,t1/2,"[3]; multiple doses 21 days, 300 mg qd",9.84 (NA) h
same,AUC0-24 h,"[3]; single dose, 25 mg qd, n = 1",285 (NA) h × ng/ml
same,Cmax,"[3]; single dose, 25 mg qd, n = 1",31.6 (NA) ng/ml
same,t1/2,"[3]; single dose, 25 mg qd, n = 1",12.2 (NA) h
same,Tmax,"[3]; single dose, 25 mg qd, n = 1",1.97 (1.97-1.97) h
same,AUC0-24 h,"[3]; single dose, 50 mg qd, n = 3",324 (47.7) h × ng/ml
same,Cmax,"[3]; single dose, 50 mg qd, n = 3",31.3 (40.1) ng/ml
same,t1/2,"[3]; single dose, 50 mg qd, n = 3",13.4 (35.2) h
same,Tmax,"[3]; single dose, 50 mg qd, n = 3",2.93 (2.02-4.05) h
same,AUC0-24 h,"[3]; single dose, 100 mg qd, n = 3",580 (37.3) h × ng/ml
same,Cmax,"[3]; single dose, 100 mg qd, n = 3",46.1 (34.7) ng/ml
same,t1/2,"[3]; single dose, 100 mg qd, n = 3",11.3 (23.3) h
same,Tmax,"[3]; single dose, 100 mg qd, n = 3",3.00 (2.03-4.00) h
same,AUC0-24 h,"[3]; single dose, 200 mg qd, n = 7",2630 (91.2) h × ng/ml
same,Cmax,"[3]; single dose, 200 mg qd, n = 7",273 (97.8) ng/ml
same,t1/2,"[3]; single dose, 200 mg qd, n = 7",9.91 (15.5) h
same,Tmax,"[3]; single dose, 200 mg qd, n = 7",4.02 (2.02-5.13) h
same,AUC0-24 h,"[3]; single dose, 300 mg qd, n = 3",3860 (41.3) h × ng/ml
same,Cmax,"[3]; single dose, 300 mg qd, n = 3",354 (29.5) ng/ml
same,t1/2,"[3]; single dose, 300 mg qd, n = 3",14.1 (58.6) h
same,Tmax,"[3]; single dose, 300 mg qd, n = 3",4.00 (3.98-5.00) h
same,"mean apparent terminal elimination half-life (t1/2), range across doses","[3]; single dose, 25-300 mg",9.91 to 14.1 h
same,"Median Tmax, range across doses","[3]; single dose, lowest to highest doses 25-300 mg",1.97 to 4.02 h
same,"mean Vz/F, range across doses",[3]; steady state,556 to 3830 L
same,"mean apparent oral clearance (CLss/F), range across doses",[3]; steady state,49.3 to 166 L/h
same,"mean t1/2, range across doses",[3]; steady state,4.78 to 9.84 h
same,"Cmax,ss, range across doses",[3]; [11],24.6 to 924 ng/mL
same,"Tmax,ss, range across doses",[3]; [11],2.02 to 3.00 h
same,Best overall response: Complete response,[4]; 25 mg/day (n = 1),0 n (%)
same,Best overall response: Not evaluable,[4]; 25 mg/day (n = 1),0 n (%)
same,Best overall response: Partial response,[4]; 25 mg/day (n = 1),0 n (%)
same,Best overall response: Progressive disease,[4]; 25 mg/day (n = 1),1 (100.0) n (%)
same,Best overall response: Stable disease,[4]; 25 mg/day (n = 1),0 n (%)
same,"PFS, median (95% CI)",[4]; 25 mg/day (n = 1),1.5 (NE-NE) months
same,Best overall response: Complete response,[4]; 50 mg/day (n = 3),0 n (%)
same,Best overall response: Not evaluable,[4]; 50 mg/day (n = 3),0 n (%)
same,Best overall response: Partial response,[4]; 50 mg/day (n = 3),0 n (%)
same,Best overall response: Progressive disease,[4]; 50 mg/day (n = 3),1 (33.3) n (%)
same,Best overall response: Stable disease,[4]; 50 mg/day (n = 3),2 (66.7) n (%)
same,"OS, median (95% CI)",[4]; 50 mg/day (n = 3),15.0 (8.4-15.0) months
same,"PFS, median (95% CI)",[4]; 50 mg/day (n = 3),4.3 (1.6-5.8) months
same,Best overall response: Complete response,[4]; 100 mg/day (n = 3),0 n (%)
same,Best overall response: Not evaluable,[4]; 100 mg/day (n = 3),0 n (%)
same,Best overall response: Partial response,[4]; 100 mg/day (n = 3),1 (33.3) n (%)
same,Best overall response: Progressive disease,[4]; 100 mg/day (n = 3),2 (66.7) n (%)
same,Best overall response: Stable disease,[4]; 100 mg/day (n = 3),0 n (%)
same,"DOR, median (95% CI)",[4]; 100 mg/day (n = 3),9.7 (NE-NE) months
same,"OS, median (95% CI)",[4]; 100 mg/day (n = 3),16.1 (NE-NE) months
same,"PFS, median (95% CI)",[4]; 100 mg/day (n = 3),1.6 (1.5-12.6) months
same,Best overall response: Complete response,[4]; 200 mg/day (n = 7),0 n (%)
same,Best overall response: Not evaluable,[4]; 200 mg/day (n = 7),1 (14.3) n (%)
same,Best overall response: Partial response,[4]; 200 mg/day (n = 7),2 (28.6) n (%)
same,Best overall response: Progressive disease,[4]; 200 mg/day (n = 7),3 (42.9) n (%)
same,Best overall response: Stable disease,[4]; 200 mg/day (n = 7),1 (14.3) n (%)
same,"DOR, median (95% CI)",[4]; 200 mg/day (n = 7),6.7 (3.7-9.8) months
same,"PFS, median (95% CI)",[4]; 200 mg/day (n = 7),3.0 (1.6-11.3) months
same,Best overall response: Complete response,[4]; 300 mg/day (n = 3),0 n (%)
same,Best overall response: Not evaluable,[4]; 300 mg/day (n = 3),1 (33.3) n (%)
same,Best overall response: Partial response,[4]; 300 mg/day (n = 3),0 n (%)
same,Best overall response: Progressive disease,[4]; 300 mg/day (n = 3),0 n (%)
same,Best overall response: Stable disease,[4]; 300 mg/day (n = 3),2 (66.7) n (%)
same,"OS, median (95% CI)",[4]; 300 mg/day (n = 3),9.2 (NE-NE) months
same,"PD, patients",[4]; 25-mg/day,100%
same,"PR, patients","[4]; 25-mg/day, 50-mg/day, and 300-mg/day groups",none of the patients
same,"PD, patients",[4]; 50-mg/day,33.3%
same,DCR,"[4]; 50-mg/day, 2/3 patients",66.7%
same,"PD, patients",[4]; 100-mg/day,66.7%
same,"PR, patients",[4]; 100-mg/day,33.3%
same,DCR,"[4]; 100-mg/day, 1/3 patients",33.3%
same,"PD, patients",[4]; 200-mg/day,42.9%
same,"PR, patients",[4]; 200-mg/day,28.6%
same,DCR,"[4]; 200-mg/day, 3/7 patients",42.9%
same,DCR,"[4]; 300-mg/day, 2/3 patients",66.7%
same,Best overall response: Complete response,[4]; All (n = 17),0 n (%)
same,Best overall response: Not evaluable,[4]; All (n = 17),2 (11.8) n (%)
same,Best overall response: Partial response,[4]; All (n = 17),3 (17.6) n (%)
same,Best overall response: Progressive disease,[4]; All (n = 17),7 (41.2) n (%)
same,Best overall response: Stable disease,[4]; All (n = 17),5 (29.4) n (%)
same,"DOR, median (95% CI)",[4]; All (n = 17),9.7 (3.7-9.8) months
same,"OS, median (95% CI)",[4]; All (n = 17),15.0 (8.4-16.1) months
same,"PFS, median (95% CI)",[4]; All (n = 17),1.6 (1.6-5.3) months
same,"CR, patients",[4]; all 17 patients,No patients showed CR
same,DCR,[4]; all 17 patients,47.1%
same,ORR,[4]; all 17 patients,17.6%
same,"PD, patients",[4]; all 17 patients,41.2%
same,"confirmed PR, patients",[4]; all 17 patients,17.6%
same,"could not be assessed for response, patients",[4]; all 17 patients,11.8%
same,response,[4]; one patient of the 25-mg/day dose group,no response was observed
same,"PD, patients",[4]; three patients in the 300-mg/day group,None

# Source: paper PMC9271465 (ESMO Open, 2022)
